Laboratory results published in paper PMC4390475 (Journal of pharmaceutical sciences, 2015).

Experiments:
[1] = Metabolic stability using pooled human liver microsomes; type: in vitro ADME; settings: 10 and 50 μM, active microsomes, up to 60 min, 37°C
CYP1A2 = molecular target: T1, CYP1A2 (Homo sapiens, UniProt P05177); test: CYP inhibition in human liver microsomes; type: in vitro ADME; settings: 1 or 10 μM test article, 20 min, 37°C
T1 sequence (P05177 1-516): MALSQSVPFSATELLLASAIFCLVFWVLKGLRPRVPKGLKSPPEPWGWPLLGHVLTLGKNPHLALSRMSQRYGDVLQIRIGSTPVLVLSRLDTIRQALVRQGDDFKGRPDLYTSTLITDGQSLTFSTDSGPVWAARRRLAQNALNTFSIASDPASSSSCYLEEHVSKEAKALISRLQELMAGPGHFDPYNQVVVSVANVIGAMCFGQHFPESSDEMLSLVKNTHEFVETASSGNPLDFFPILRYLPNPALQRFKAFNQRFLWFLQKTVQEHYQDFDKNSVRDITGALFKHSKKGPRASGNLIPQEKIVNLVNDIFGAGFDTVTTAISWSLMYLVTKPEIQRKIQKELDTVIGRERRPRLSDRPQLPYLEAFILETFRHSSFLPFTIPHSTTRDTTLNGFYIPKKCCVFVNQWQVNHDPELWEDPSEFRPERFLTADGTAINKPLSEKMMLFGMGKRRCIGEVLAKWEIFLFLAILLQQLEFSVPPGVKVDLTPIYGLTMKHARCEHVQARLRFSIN
Summary of the method: (§1)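 Pooled human liver microsomes (0.5 mg/mL), 2.5 mM NADPH, 3.3 mM MgCl₂, 0.1 M phosphate pH 7.4, 0.3% DMSO, probe cocktail near Km: phenacetin 25 μM (1A2), bupropion 25 μM (2B6), diclofenac 10 μM (2C9), mephenytoin 20 μM (2C19), bufuralol 10 μM (2D6), testosterone 50 μM and midazolam 4 μM (3A4). Cold acetonitrile quench; LC-MS/MS metabolite peak-area ratio over mean control ×100; n = 3.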

CYP2B6 = molecular target: T2, CYP2B6 (Homo sapiens, UniProt P20813); test: CYP inhibition in human liver microsomes; type: in vitro ADME; settings: 1 or 10 μM test article, 20 min, 37°C
T2 sequence (P20813 1-491): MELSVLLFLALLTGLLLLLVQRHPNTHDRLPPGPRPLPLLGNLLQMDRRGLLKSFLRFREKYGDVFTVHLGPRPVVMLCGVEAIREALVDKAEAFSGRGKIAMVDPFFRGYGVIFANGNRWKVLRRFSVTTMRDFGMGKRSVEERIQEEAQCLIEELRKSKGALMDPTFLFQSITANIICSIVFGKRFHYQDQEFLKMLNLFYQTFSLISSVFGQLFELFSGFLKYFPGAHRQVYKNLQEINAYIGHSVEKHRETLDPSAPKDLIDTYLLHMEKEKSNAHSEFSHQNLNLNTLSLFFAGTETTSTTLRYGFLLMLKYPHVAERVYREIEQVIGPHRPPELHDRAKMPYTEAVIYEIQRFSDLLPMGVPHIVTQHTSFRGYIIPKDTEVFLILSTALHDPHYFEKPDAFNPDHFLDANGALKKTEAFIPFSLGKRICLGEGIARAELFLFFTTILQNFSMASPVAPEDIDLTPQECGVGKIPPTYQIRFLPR
Summary of the method: as §1

CYP2C9 = CYP2C9 (Homo sapiens, UniProt P11712); test: CYP inhibition in human liver microsomes; type: in vitro ADME; settings: 1 or 10 μM test article, 20 min, 37°C
Chain of CYP2C9 (P11712 whole entry): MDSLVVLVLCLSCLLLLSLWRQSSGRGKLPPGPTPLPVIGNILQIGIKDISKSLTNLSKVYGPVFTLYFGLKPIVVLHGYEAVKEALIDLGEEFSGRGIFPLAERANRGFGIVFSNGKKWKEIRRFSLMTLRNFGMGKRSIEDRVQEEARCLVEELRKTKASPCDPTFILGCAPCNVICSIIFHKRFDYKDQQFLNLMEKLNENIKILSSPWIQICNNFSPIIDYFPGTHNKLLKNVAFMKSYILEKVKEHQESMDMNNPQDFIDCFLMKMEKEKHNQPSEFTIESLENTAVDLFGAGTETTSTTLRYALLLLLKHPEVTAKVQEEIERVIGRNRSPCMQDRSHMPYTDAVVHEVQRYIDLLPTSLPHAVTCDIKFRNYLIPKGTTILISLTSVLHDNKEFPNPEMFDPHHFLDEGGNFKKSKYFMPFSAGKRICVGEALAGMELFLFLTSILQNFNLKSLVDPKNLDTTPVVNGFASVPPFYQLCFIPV
Summary of the method: as §1

CYP2C19 = CYP2C19 (Homo sapiens, UniProt P33261); test: CYP inhibition in human liver microsomes; type: in vitro ADME; settings: 1 or 10 μM test article, 20 min, 37°C
Chain of CYP2C19 (P33261 whole entry): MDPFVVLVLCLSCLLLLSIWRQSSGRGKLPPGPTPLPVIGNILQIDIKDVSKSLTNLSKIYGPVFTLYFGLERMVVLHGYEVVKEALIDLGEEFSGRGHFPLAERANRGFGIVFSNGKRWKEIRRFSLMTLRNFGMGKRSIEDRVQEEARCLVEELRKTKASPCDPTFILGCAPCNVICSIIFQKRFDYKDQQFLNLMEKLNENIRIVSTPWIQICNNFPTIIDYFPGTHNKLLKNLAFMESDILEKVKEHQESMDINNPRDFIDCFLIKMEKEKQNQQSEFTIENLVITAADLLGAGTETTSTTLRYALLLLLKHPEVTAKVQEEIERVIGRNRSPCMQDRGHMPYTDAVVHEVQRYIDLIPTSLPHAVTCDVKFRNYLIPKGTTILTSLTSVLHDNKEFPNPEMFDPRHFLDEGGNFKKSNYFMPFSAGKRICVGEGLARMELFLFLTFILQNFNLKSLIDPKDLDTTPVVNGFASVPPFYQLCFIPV
Summary of the method: as §1

CYP2D6 = CYP2D6 (Homo sapiens, UniProt P10635); test: CYP inhibition in human liver microsomes; type: in vitro ADME; settings: 1 or 10 μM test article, 20 min, 37°C
Chain of CYP2D6 (P10635 whole entry): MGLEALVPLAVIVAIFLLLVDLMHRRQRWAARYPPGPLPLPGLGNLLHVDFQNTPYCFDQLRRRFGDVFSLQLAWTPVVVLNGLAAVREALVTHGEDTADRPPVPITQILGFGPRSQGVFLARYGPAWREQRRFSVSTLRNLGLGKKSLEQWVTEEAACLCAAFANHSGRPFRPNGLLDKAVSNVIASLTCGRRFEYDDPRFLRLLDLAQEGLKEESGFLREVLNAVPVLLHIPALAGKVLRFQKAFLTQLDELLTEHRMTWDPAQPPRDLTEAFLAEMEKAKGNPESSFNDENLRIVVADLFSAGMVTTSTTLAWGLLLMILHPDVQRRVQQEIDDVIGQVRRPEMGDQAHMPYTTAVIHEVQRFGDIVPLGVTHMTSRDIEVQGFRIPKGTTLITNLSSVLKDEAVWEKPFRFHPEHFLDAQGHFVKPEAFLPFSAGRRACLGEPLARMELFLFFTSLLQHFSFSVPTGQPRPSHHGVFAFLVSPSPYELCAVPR
Summary of the method: as §1

CYP3A4 = CYP3A4 (Homo sapiens, UniProt P08684); test: CYP inhibition in human liver microsomes; type: in vitro ADME; settings: 1 or 10 μM test article, 20 min, 37°C
Chain of CYP3A4 (P08684 whole entry): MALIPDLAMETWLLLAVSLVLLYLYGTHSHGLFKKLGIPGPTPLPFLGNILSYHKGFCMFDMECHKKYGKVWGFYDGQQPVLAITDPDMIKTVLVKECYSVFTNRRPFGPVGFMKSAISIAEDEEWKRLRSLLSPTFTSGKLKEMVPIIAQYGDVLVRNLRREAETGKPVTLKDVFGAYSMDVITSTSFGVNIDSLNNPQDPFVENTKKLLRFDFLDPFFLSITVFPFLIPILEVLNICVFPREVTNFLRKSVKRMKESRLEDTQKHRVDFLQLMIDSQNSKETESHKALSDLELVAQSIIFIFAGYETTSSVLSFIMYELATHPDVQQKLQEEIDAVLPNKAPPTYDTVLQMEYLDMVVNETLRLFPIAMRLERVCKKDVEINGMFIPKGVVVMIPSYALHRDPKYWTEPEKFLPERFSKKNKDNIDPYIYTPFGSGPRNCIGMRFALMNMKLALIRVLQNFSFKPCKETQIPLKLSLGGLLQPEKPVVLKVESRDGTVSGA
Summary of the method: as §1

rat plasma proteins = test: Plasma protein binding by gel filtration; type: in vitro ADME, Sprague Dawley rat; settings: 2 h, 37°C
Summary of the method: (§2)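 Test compound (2.65, 13.3 and 40.0 μM final) was incubated in plasma for 2 h at 37°C. Bound compound was separated on Sephadex G-25 by spin filtration (5 min, 200 × g). Eluates were run in duplicate: EDTA addition, chloroform:methanol extraction, acetonitrile precipitation, then LC-MS/MS (MRM 751 → 195, positive ESI) against 15 plasma standards from 0 to 66.7 μM. Eluate concentration was corrected for protein dilution, measured by microbiuret against BSA standards. % bound = corrected/total (mean ± SD, n = 3).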

dog plasma proteins = test: Plasma protein binding by gel filtration; type: in vitro ADME, beagle dog; settings: 2.7, 13.3 and 40.0 μM, 2 h, 37°C
Summary of the method: as §2

human plasma proteins = test: Plasma protein binding by gel filtration; type: in vitro ADME; settings: 2 h, 37°C
Summary of the method: as §2

Stability in plasma [2] = type: in vitro ADME; settings: mouse plasma diluted 1:1 with PBS, 15 μM, up to 1 h, 37°C
Stability in plasma [3] = type: in vitro ADME; settings: rat plasma diluted 1:1 with PBS, 15 μM, up to 1 h, 37°C
Stability in plasma [4] = type: in vitro ADME; settings: dog plasma diluted 1:1 with PBS, 15 μM, up to 1 h, 37°C
Stability in plasma [5] = type: in vitro ADME; settings: human plasma diluted 1:1 with PBS, 15 μM, up to 1 h, 37°C
[6] = Stability in acidic aqueous buffered solutions; type: physicochemical; settings: for stability in acidic buffer: 48 h, 25°C/60%RH
Summary of the method: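 Test compound at 10 mg/mL was held in USP buffers: hydrochloric acid (pH 1.40), acetate (pH 4.50) and phosphate (pH 6.80). Incubation was at 25°C/60% RH in sealed, light-protected glass vials. Aliquots taken at 1, 3, 6, 24 and 48 h were diluted 10-fold and analysed by LC-MS, as for the microsomal stability samples.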

[7] = Stability in simulated gastric fluid; type: in vitro ADME; settings: SGF pH 1.2 with pepsin, 37°C, 60 min
Summary of the method: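 Simulated gastric fluid (pH 1.2) contained 3.2 g/L porcine pepsin, 2 g/L NaCl and 8 mL/L 6 N HCl, stored at 2–8°C and pre-warmed to 37°C. […] Reactions were stopped with 0.1 M sodium carbonate and chilled acetonitrile containing ¹³C internal standard, filtered, and analysed by LC-MS; content is expressed relative to initial.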

[8] = Permeability through Transwell plate not containing Caco-2 cells; type: in vitro ADME; settings: 24-well Transwell plate not containing Caco-2 cells
Summary of the method: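 This run repeated the Caco-2 bi-directional protocol in a Transwell plate without cells. Test compound (10 and 50 μM final) in HBSS, pH 7.4, was placed in duplicate wells for each direction. Receiver aliquots were taken at 30, 60, 90 and 120 min into 10 mM EDTA and replaced with fresh medium. Donor wells were sampled at start and end for recovery. Analysis was LC-MS/MS (positive ESI, MRM), and Papp was calculated from dQ/dt, receiver volume, membrane area and initial concentration.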

[9] = orally administered, 225 mg/kg; cited from earlier work
Caco-2 cells = test: Bi-directional permeability study using Caco-2 cells; settings: for % Recovery of Test Article A–B (mean) / % Recovery of Test Article B-A (mean): end of experiment
[10] = negative control; cited from earlier work
P-gp = test: Bi-directional permeability study using Caco-2 cells; settings: human; for Papp A→B at 120 min, 1 μM: Caco-2, pH 6, Papp A–B (mean); for Papp B→A at 120 min, 1 μM: Caco-2, pH 7.4, Papp B-A (mean)

In the case of `O=C(NCCCN(CCCCN(CCCNC(=O)c1cccc(=O)n1O)C(=O)c1cccc(=O)n1O)C(=O)c1cccc(=O)n1O)c1cccc(=O)n1O` [3,4,3-LI(1,2-HOPO)], the “% of test article remaining (metabolic stability)” value [1] is reported as “no loss of parent test article”, the “% CYP activity relative to control” value (CYP1A2) is reported as “none of the CYP isoforms were significantly influenced” and the “% CYP activity relative to control” value (CYP2B6) is reported as “none of the CYP isoforms were significantly influenced”. For the same molecule, the “% CYP activity relative to control” value (CYP2C9) was “none of the CYP isoforms were significantly influenced”, the “% CYP activity relative to control” value (CYP2C19) was “none of the CYP isoforms were significantly influenced” and the “% CYP activity relative to control” value (CYP2D6) was “none of the CYP isoforms were significantly influenced”. The “% CYP activity relative to control” value (CYP3A4) was “none of the CYP isoforms were significantly influenced”, the “% protein-bound” value (rat plasma proteins; 2.65 μM) was “below the lower limit of quantitation” and the “extent of plasma protein binding (rank among species)” value (“extent of plasma protein binding” below) (rat plasma proteins; 2.7, 13.3 and 40.0 μM) was “lowest”. The “extent of plasma protein binding” value (dog plasma proteins) was “greatest”, the “% protein-bound” value (human plasma proteins; 2.65 μM) was “below the lower limit of quantitation” and the “extent of plasma protein binding” value (human plasma proteins; 2.7, 13.3 and 40.0 μM) was “intermediate”. The “stability in plasma (% of test article remaining)” value (Stability in plasma [2]) was “No degradation”, the “stability in plasma (% of test article remaining)” value (Stability in plasma [3]) was “No degradation” and the “stability in plasma (% of test article remaining)” value (Stability in plasma [4]) was “No degradation”. The “stability in plasma (% of test article remaining)” value (Stability in plasma [5]) was “No degradation”, the “stability in acidic buffer” value ([6]; acetate buffer USP pH 4.50, 10 mg/mL) was “stable” and the “stability in acidic buffer” value ([6]; hydrochloric acid buffer USP pH 1.40, 10 mg/mL) was “stable”. For the same molecule, the “stability in hydrochloric acid buffer without pepsin” value ([6]; pH 1.4, 3 h) was “stable”, the “stability in acidic buffer” value ([6]; phosphate buffer USP pH 6.80, 10 mg/mL) was “stable” and the “% of the initial content remained in simulated gastric fluid” value ([7]; 1 μM) was 76%. The “% of the initial content remained in simulated gastric fluid” value ([7]; 10 μM) was 72%, the “permeation of the Transwell membrane in the absence of Caco-2 cells” value [8] was “detectable levels” and the plasma concentration [9] was “less than 2 μg/mL”. The “% Recovery of Test Article A–B (mean)” value (Caco-2 cells; 10 μM + 100 μM ketoconazole) was 120.6%, the “% Recovery of Test Article B-A (mean)” value (Caco-2 cells; 10 μM + 100 μM ketoconazole) was 90.3% and the “% Recovery of Test Article A–B (mean)” value (Caco-2 cells; 10 μM) was 112.2%. The “% Recovery of Test Article B-A (mean)” value (Caco-2 cells; 10 μM) was 87.2%, the “% Recovery of Test Article A–B (mean)” value (Caco-2 cells; 50 μM + 100 μM ketoconazole) was 114.9% and the “% Recovery of Test Article B-A (mean)” value (Caco-2 cells; 50 μM + 100 μM ketoconazole) was 85.7%. For the same molecule, the “% Recovery of Test Article A–B (mean)” value (Caco-2 cells; 50 μM) was 105.5%, the “% Recovery of Test Article B-A (mean)” value (Caco-2 cells; 50 μM) was 97.6% and the “concentration in the receiving wells” value (Caco-2 cells; 10 and 50 μM solutions, lower limit of quantitation) was < 500 nM. For the same molecule, the “permeability across the Caco-2 monolayer” value (Caco-2 cells; bi-directional, 10 and 50 μM) was “not permeable”.
In the case of `CC(C)NCC(O)COc1cccc2ccccc12` (stereo not drawn) [propranolol], the “stability in gastric fluid” value [10] is listed as “stable”.
Molecule `C[C@H]1O[C@@H](O[C@H]2[C@@H](O)C[C@H](O[C@H]3[C@@H](O)C[C@H](O[C@H]4CC[C@@]5(C)[C@H](CC[C@@H]6[C@@H]5C[C@@H](O)[C@]5(C)[C@@H](C7=CC(=O)OC7)CC[C@]65O)C4)O[C@@H]3C)O[C@@H]2C)C[C@H](O)[C@@H]1O` [digoxin, reference compound] has a Papp A→B at 120 min, 1 μM (P-gp; 1 μM + 100 μM ketoconazole) of 3.7 ×10⁻⁶ cm/s, a Papp A→B at 120 min, 1 μM (P-gp; 1 μM, control) of 3.1 ×10⁻⁶ cm/s and a Papp B→A at 120 min, 1 μM (P-gp; 1 μM + 100 μM ketoconazole) of 1.8 ×10⁻⁶ cm/s. The Papp B→A at 120 min, 1 μM (P-gp; 1 μM, control) was 8.6 ×10⁻⁶ cm/s.
